Laboratory results from ChEMBL document CHEMBL5653630, “Activation of the p53-MDM4 regulatory axis defines the anti-tumour response to PRMT5 inhibition through its role in regulating cellular splicing” (Sci Rep, 2018).
Each block holds one compound with its values, some of them ahead of it. The source made the active and inactive calls. No cut-off for these calls is given here.

Assays:
Maver1 = experiment: Induction of apoptosis in human MAVER-1 cells assessed as dead cells incubated for 6 days by annexin-V/FITC propidium iodide staining based flow cytometry analysis; type: functional, cell-based; conditions: dose <= 5000.0 nM, time 6.0 day
JVM-2 = experiment: Induction of apoptosis in human JVM-2 cells assessed as early apoptotic cells incubated for 6 days by annexin-V/FITC propidium iodide staining based flow cytometry analysis; type: functional, cell-based; conditions: dose <= 5000.0 nM, time 6.0 day
COLO 320 = experiment: Antiproliferative activity against human COLO 320 cells assessed as cell growth inhibition incubated for 10 days; type: functional; conditions: COLO 320, 240 h, time 10 day
Method in brief: (§1)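 Cells kept in RPMI-1640 with 10% FBS, 2 mM L-alanyl-L-glutamine and 1 mM Na pyruvate (or a special medium) at 37°C, 5% CO2. Compound added 24 h after seeding, 10 concentrations in 3.16-fold dilution, 0.1% DMSO final. Medium replaced and cells re-dosed at 168 h; 240 h incubation. Nuclei fixed, dye-stained and imaged. gIC50 = growth midway between untreated and time-zero cell counts, from a 4-parameter fit.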

SH-4 = experiment: Antiproliferative activity against human SH-4 cells assessed as cell growth inhibition incubated for 10 days; type: functional; conditions: SH-4, 240 h, time 10 day
[1] = molecular target: Protein arginine N-methyltransferase 5 (Homo sapiens) (UniProt O14744); experiment: Inhibition of PRMT5 in human Z138 cells assessed as short MDM4 splicing at 200 to 1000 nM incubated for 3 days by RT-PCR analysis; type: cell-based; conditions: dose 200-1000 nM, time 3.0 day
U-87 MG = experiment: Antiproliferative activity against human U-87 MG cells assessed as cell growth inhibition incubated for 10 days; type: functional, U-87MG ATCC; conditions: 240 h, time 10 day
DLD-1 = experiment: Antiproliferative activity against human DLD-1 cells assessed as cell growth inhibition incubated for 10 days; type: functional; conditions: DLD-1, 240 h, time 10 day
Method in brief: (§2)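 Outsourced panel run in 384-well plates. Cells were grown in RPMI-1640/10% FBS or a special medium at 37°C, 5% CO2. Compound was added 24 h after seeding as a 10-point, 3.16-fold series in 0.1% DMSO. Medium was refreshed and cells re-dosed at 168 h, with a time-zero plate kept. At 240 h cells were fixed, nuclei stained and imaged. gIC50 is growth midway between untreated and time zero, from a 4-parameter fit.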

BJAB = experiment: Antiproliferative activity against human BJAB cells assessed as cell growth inhibition incubated for 6 days by celltiter-glo assay; type: functional; conditions: 144 h, time 6 day
[2] = Antiproliferative activity against human OE21 cells assessed as cell growth inhibition incubated for 10 days; type: functional; conditions: OE21, 240 h, time 10 day
RD = experiment: Antiproliferative activity against human RD cells assessed as cell growth inhibition incubated for 10 days; type: functional; conditions: 240 h, time 10 day
SK-MEL-28 = experiment: Antiproliferative activity against human SK-MEL-28 cells assessed as cell growth inhibition incubated for 10 days; type: functional; conditions: SK-MEL-28, 240 h, time 10 day
G-401 = experiment: Antiproliferative activity against human G-401 cells assessed as cell growth inhibition incubated for 10 days; type: functional; conditions: G-401, 240 h, time 10 day; method in brief: as §2
LS-1034 = experiment: Antiproliferative activity against human LS1034 cells assessed as cell growth inhibition incubated for 10 days; type: functional; conditions: LS-1034, 240 h, time 10 day
CAPAN-1 = experiment: Antiproliferative activity against human CAPAN-1 cells assessed as cell growth inhibition incubated for 10 days; type: functional; conditions: CAPAN-1, 240 h, time 10 day; method in brief: as §1
NCI-H661 = experiment: Antiproliferative activity against human NCI-H661 cells assessed as cell growth inhibition incubated for 10 days; type: functional; conditions: NCI-H661, 240 h, time 10 day
PC-3 = experiment: Antiproliferative activity against human PC-3 cells assessed as cell growth inhibition incubated for 10 days; type: functional; conditions: PC-3, 240 h, time 10 day
HepG2 = experiment: Antiproliferative activity against human HepG2 cells assessed as cell growth inhibition incubated for 10 days; type: functional; conditions: HepG2, 240 h, time 10 day; method in brief: as §2
[3] = molecular target: Protein arginine N-methyltransferase 5 (Homo sapiens) (UniProt O14744); experiment: Inhibition of PRMT5 in human Z138 cells expressing EGFP at 1 to 100000 nM incubated for 3 to 6 days; type: cell-based; conditions: dose 1-100000 nM, time 3-6 day
NCI-H441 = experiment: Antiproliferative activity against human NCI-H441 cells assessed as cell growth inhibition incubated for 10 days; type: functional; conditions: NCI-H441, 240 h, time 10 day
ES-2 = experiment: Antiproliferative activity against human ES2 cells assessed as cell growth inhibition incubated for 10 days; type: functional; conditions: ES-2, 240 h, time 10 day; method in brief: as §2
NCI-H747 = experiment: Antiproliferative activity against human NCI-H747 cells assessed as cell growth inhibition incubated for 10 days; type: functional; conditions: NCI-H747, 240 h, time 10 day
SW1783 = experiment: Antiproliferative activity against human SW1783 cells assessed as cell growth inhibition incubated for 10 days; type: functional; conditions: SW1783, 240 h, time 10 day
HMCB cell line = experiment: Antiproliferative activity against human HMCB cell line assessed as cell growth inhibition incubated for 10 days; type: functional; conditions: 240 h, time 10 day; method in brief: as §2
HPAF-II = experiment: Antiproliferative activity against human HPAF-II cells assessed as cell growth inhibition incubated for 10 days; type: functional; conditions: 240 h, time 10 day; method in brief: as §2

Chain of Protein arginine N-methyltransferase 5 (Homo sapiens) (O14744 whole entry): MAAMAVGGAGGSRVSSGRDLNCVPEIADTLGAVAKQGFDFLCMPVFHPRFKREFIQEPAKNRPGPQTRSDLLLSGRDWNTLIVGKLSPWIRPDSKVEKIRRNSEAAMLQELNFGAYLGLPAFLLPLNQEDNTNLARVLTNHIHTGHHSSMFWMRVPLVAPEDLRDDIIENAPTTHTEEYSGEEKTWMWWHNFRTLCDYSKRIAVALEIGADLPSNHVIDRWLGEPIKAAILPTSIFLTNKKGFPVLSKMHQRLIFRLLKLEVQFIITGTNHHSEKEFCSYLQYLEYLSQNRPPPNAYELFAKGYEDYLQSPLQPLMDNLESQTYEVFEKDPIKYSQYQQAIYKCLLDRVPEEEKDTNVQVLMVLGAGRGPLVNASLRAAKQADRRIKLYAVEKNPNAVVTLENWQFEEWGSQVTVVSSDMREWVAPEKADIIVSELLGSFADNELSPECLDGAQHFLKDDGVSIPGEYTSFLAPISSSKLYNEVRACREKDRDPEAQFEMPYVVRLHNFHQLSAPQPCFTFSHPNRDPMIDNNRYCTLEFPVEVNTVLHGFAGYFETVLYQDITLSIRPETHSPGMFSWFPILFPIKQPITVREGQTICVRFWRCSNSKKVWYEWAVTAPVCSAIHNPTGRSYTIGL

Structure (SMILES): CC(=O)N1CCC(Nc2cc(C(=O)NC[C@H](O)CN3CCc4ccccc4C3)ncn2)CC1 [PEMRAMETOSTAT]
- Activity (Maver1): Dose-Dependent Effect
- Activity (JVM-2): Dose-Dependent Effect

- GI50 (COLO 320): 80.3 nM
- inhibition [1]: Active
- GI50 (U-87 MG): 67.6 nM
- GI50 (DLD-1): 134 nM
- GI50 (SK-MEL-28): 239 nM
- GI50 (NCI-H661): 152 nM
- GI50 (PC-3): 873 nM
- GI50 (HepG2): 214 nM
- inhibition [3]: inactive
- GI50 (NCI-H441): 556 nM
- GI50 (NCI-H747): 2580 nM
- GI50 (SW1783): 389 nM
Structure (SMILES): O=C(NC[C@H](O)CN1CCc2ccccc2C1)c1ccnc(NC2CCC2)c1
- GI50 (SH-4): 75.2 nM
- GI50 (BJAB): 3100 nM
- GI50 [2]: 146 nM
- GI50 (RD): 639 nM
- GI50 (G-401): 38.4 nM
- GI50 (LS-1034): 172 nM
- GI50 (CAPAN-1): 370 nM
- GI50 (ES-2): 106 nM
- GI50 (HMCB cell line): 666 nM
- GI50 (HPAF-II): 154 nM
